High-throughput results deposited in PubChem by SRMLSC.
H69AR inhibit = proliferation blockers of H69AR lung cancer cells, primary screen, cell-based, human, 86K library | H69AR lung tumor viability, ATP luminescence, 72 h; active compounds read low | viability, % at 10 µM | 85,000 tested, 6% active;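 active means viability at or below 40%; inactive means viability above 40%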;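 further: multidrug resistant small cell line overexpressing MRP-1 efflux transporter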
HUVEC prolif 384 = inhibitors of HUVEC proliferation, primary screen, cell-based, 384-well; CellTiter-Glo luminescence, 72 h; active compounds read low; AID 648, 2007; 86,000 tested, 1.1% active; viability, % at 10 µM (by protocol);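 active means viability at or below 30%; inactive means viability above 30%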
PTEN del growth = growth suppression of PTEN-null HCT116, primary screen, cell-based, CellTiter-Glo. viability, % at 10 µM. AID 827, 2007. 140,000 tested, 1.2% active. HCT116 PTEN-null viability, 60 h; active compounds read low;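 active means viability at or below a set limit, 4 SD under the median of all tested compounds, cut at about 3.7% in these data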;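 further: PTEN knockout HCT116 line with beta catenin targeted HCT116 as companion control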
HCT116 bCat-KO = primary screen for growth suppressors in beta-catenin knockout HCT116 cells (colon tumor, human) | 140,000 tested, 1.5% active | HCT116 beta-catenin knockout viability, CellTiter-Glo, 60 h; active compounds read low | AID 818, 2007 | viability, % at 10 µM;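 active means viability at or under a set limit, the compound median less 4 SD, cut at about 6% in these data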
Fibroblast inh = antiproliferative effect on LL 47 fibroblasts – human, LL 47 cells, CellTiter-Glo luminescence, primary screen. LL 47 human lung fibroblast viability, ATP luminescence; active compounds read low. viability, % at 10 µM. 85,000 tested, 1.1% active;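 active means viability at or below 50% in the single dose screen; inactive means viability above 50%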;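 further: compound exposure lasted 72 h before the ATP readout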
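Material: human lung fibroblast line LL 47, low passage; Evaluation: viability percentage against median untreated-cell control; Buffer or medium: 15% FBS in IMEM; Incubation: 72 h compound exposure at 37 °C after overnight plating; Dosing: 0.1% DMSO in all compound wells; Measured by: CellTiter-Glo luminescence.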
Each line names hits and unclear results; the compound was inactive in the other large screens. The entries come from a sample that favours hits as a whole.

CCOC(=O)c1ccccc1NC(=O)c1n[nH]c(=O)c2ccccc12	PTEN del growth 3.1 (no result: H69AR inhibit, HUVEC prolif 384, Fibroblast inh)
CCOc1ccc(NC(=NCc2ccc3c(c2)OCO3)SC2CC(=O)N(c3ccccc3)C2=O)cc1 (stereo not drawn)	H69AR inhibit 35
CCCCCCCCCCn1c2c(c(=N)c3c1CCC3)CCC2	H69AR inhibit 1.8, HUVEC prolif 384 4.3, PTEN del growth 0.9, HCT116 bCat-KO 1.6, Fibroblast inh 8.6
CC(=O)Nc1ccc(C(=O)CSc2cc(C)c3cccc(C)c3n2)cc1	none (no result: H69AR inhibit, HUVEC prolif 384, Fibroblast inh)
Cc1ccc(COc2ccc(/C=N/O)cc2)cc1	none (no result: H69AR inhibit, HUVEC prolif 384, Fibroblast inh)
O=C(Nc1cc([N+](=O)[O-])ccc1Cl)C(Sc1ccccc1)c1ccccc1 (stereo not drawn)	none (no result: H69AR inhibit, HUVEC prolif 384, Fibroblast inh)
COc1ccc(NC(=O)N(Cc2ccc3c(c2)OCO3)C2CC(=O)N(c3ccc(OC)cc3)C2=O)cc1 (stereo not drawn)	H69AR inhibit 40
Cc1ccc2nc(SC(C)C(=O)NCc3ccc4c(c3)OCO4)[nH]c2c1 (stereo not drawn)	none (no result: H69AR inhibit, HUVEC prolif 384, Fibroblast inh)
O=C1CCC/C(=N/NC(=O)C2CCN(S(=O)(=O)c3cccs3)CC2)C1	none (no result: H69AR inhibit, HUVEC prolif 384, Fibroblast inh)
c1ccc(-c2cn3nc(-c4ccccc4)sc3n2)cc1	none (no result: PTEN del growth, HCT116 bCat-KO)
Cc1nccc2[nH]c(=O)c(C(=O)NC3CCCCC3C)cc12 (stereo not drawn)	H69AR inhibit 37
O=C(COC(=O)CCCN1C(=O)c2ccccc2C1=O)Nc1cc(Cl)cc(Cl)c1	none (no result: H69AR inhibit, HUVEC prolif 384, Fibroblast inh)
COC(=O)c1ccccc1NC(=O)COC(C)=O	H69AR inhibit 6.0 (no result: Fibroblast inh)
CC1=C(C(=O)OCc2ccccc2)C(c2cccs2)NC(=O)N1CCCC(=O)O (stereo not drawn)	none (no result: H69AR inhibit, HUVEC prolif 384, Fibroblast inh)
Cc1ccc2c(c1)c1c3n2CCN(C(=O)CN2CCN(C)CC2)C3CCC1 (stereo not drawn)	HUVEC prolif 384 23, PTEN del growth 0.8, HCT116 bCat-KO 1.0
CCN(CC)S(=O)(=O)c1ccc2oc(C(=O)NCc3ccc(F)cc3)c(C)c2c1	H69AR inhibit 33
CN1C(=O)/C(=C/c2ccccc2OCc2ccccc2F)NC1=S	none (no result: H69AR inhibit, HUVEC prolif 384, Fibroblast inh)
Cc1ccc2c(c1)c1c3n2CCN(C(=O)C2CC2)C3CCC1 (stereo not drawn)	none
Cc1cccc(Oc2nc(CN3CCOCC3)nc3sc4c(c23)CCCC4)c1	none (no result: H69AR inhibit, HUVEC prolif 384, Fibroblast inh)
O=C(Nn1c(-c2ccccc2)nc2ccccc2c1=O)C1CCC1	none
C=C(c1ccc(OC)cc1)c1ccc(OC)cc1	H69AR inhibit 32
CCCCCn1c(=S)[nH]c2ncccc2c1=O	none
CCCCCOC(=O)Cn1c(=O)c2c(nc(N3CCOCC3)n2C)n(C)c1=O	H69AR inhibit 35
CCOC(=O)/C(=C\c1ccc([N+](=O)[O-])o1)NC(=O)c1ccccc1	none
CCCCOCCCNc1ncnc2c1[nH]c1ccccc12	H69AR inhibit 39
Cc1ccc(-c2nc3cccnc3s2)cc1NS(=O)(=O)c1ccc2c(c1)OCCO2	H69AR inhibit 21
O=C(N/N=C/C=C/c1ccccc1)C1CC1c1ccccc1 (stereo not drawn)	H69AR inhibit 26
CCOc1ccccc1NC(=O)CCSc1nc2n[nH]c(C)c2c(=N)n1-c1ccccc1Cl	H69AR inhibit 6.5
CN(C)S(=O)(=O)Oc1cccc(C(=O)Nc2ccc(Cl)c(Cl)c2)c1	none (no result: H69AR inhibit, HUVEC prolif 384, Fibroblast inh)
O=C(O)c1cccc(Nc2nc(N3CCOCC3)nc(N3CCOCC3)n2)c1	none
Nc1ccc2c(c1)C(=O)C(=O)c1ccccc1-2	H69AR inhibit 0.2, HUVEC prolif 384 3.1, PTEN del growth 1.1, HCT116 bCat-KO 1.0, Fibroblast inh 2.1
CCOC(=O)c1cnc(-n2nc(C)cc2C)nc1NCc1ccccc1	H69AR inhibit 2.4
COc1ccc(N(C(=O)c2ccco2)S(=O)(=O)c2ccccc2)cc1	none (no result: H69AR inhibit, HUVEC prolif 384, Fibroblast inh)
O=C(COC(=O)CC1CCCC1)Nc1cc2c(cc1Cl)C(=O)c1ccccc1C2=O	H69AR inhibit 19
COc1cc2cc(CN(Cc3nnnn3Cc3ccco3)C3CCCCC3)c(=O)[nH]c2cc1OC	none
CCOC(=O)c1ccc(NC(=O)CSc2nc(NC(=O)c3ccccc3)c3c(C)c(C)oc3n2)cc1	H69AR inhibit 22
O=C(c1cncc(Br)c1)N1CCCc2ccccc21	none
CCCCOc1c(Br)cc(/C=N/O)cc1OCC	H69AR inhibit 2.0, HUVEC prolif 384 21
O=C(COC(=O)Cc1cccc(C(F)(F)F)c1)Nc1ccc2c(c1)OCCO2	none (no result: H69AR inhibit, HUVEC prolif 384, Fibroblast inh)
Cc1c(Cc2ccc3c(c2)OCO3)sc(NC(=O)C(C)(C)C)c1C#N	H69AR inhibit 38
COc1ccc(NC(=O)COn2nnc3ccc(Cl)cc32)cc1OC	H69AR inhibit 39
CCOC(=O)N1CCC(NC(=O)c2cc(C)c3c(C)nn(-c4ccccc4)c3n2)CC1	H69AR inhibit 22
Cc1cc(C(=O)CN2C(=O)NC(c3ccccc3)(c3ccccc3)C2=O)c(C)n1Cc1ccco1	none
COc1ccc(C(C(=O)NC2CCCC2)N(C(=O)c2snc(-c3ccc(F)cc3)c2N)c2ccc(F)cc2)cc1 (stereo not drawn)	HCT116 bCat-KO 5.5 (no result: H69AR inhibit, HUVEC prolif 384, Fibroblast inh)
O=C(O)c1cc(-c2cccc(Cl)c2)nc2nc(N3CCCCC3)sc12	none (no result: H69AR inhibit, HUVEC prolif 384, Fibroblast inh)
CCCn1c(NC(=O)c2ccc(C)cc2)nc2ccccc21	none
COc1ccc(Nc2nc(-c3sc(N)nc3C)cs2)cc1	H69AR inhibit 29
O=C(c1ccccc1)c1ccc2nc(N3CCN(C(=O)c4ccco4)CC3)c3nncn3c2c1	H69AR inhibit 18
Cc1ccc(NC(=O)C(=O)NNC(=O)c2ccccc2C)cc1Cl	none (no result: H69AR inhibit, HUVEC prolif 384, Fibroblast inh)
CCCn1c(NC(=O)C2CCN(S(=O)(=O)c3cccs3)CC2)nc2ccccc21	H69AR inhibit 39
CCCCOc1ccc(CN(C)c2ncnc(N)n2)cc1	H69AR inhibit 34.9
CCCc1[nH]nc2c1C(c1cn[nH]c1-c1ccc(F)cc1)C(C#N)=C(N)O2 (stereo not drawn)	H69AR inhibit 32
Nc1nnnn1/N=C/C(Br)=C/c1ccccc1	H69AR inhibit 0.9, PTEN del growth 3.2 (no result: Fibroblast inh)
O=C(Oc1oc(-c2ccco2)nc1C=Nc1ccccc1)c1ccoc1	H69AR inhibit 38
CSc1cccc(NC(=O)C2CCN(C(=O)c3ccccc3C)CC2)c1	none (no result: H69AR inhibit, HUVEC prolif 384, Fibroblast inh)
C=C(C)CN1C(=O)C(O)(CC(=O)c2ccc3c(c2)OCCO3)c2ccccc21 (stereo not drawn)	H69AR inhibit 39
O=C(C1CCCN(S(=O)(=O)Cc2ccccc2)C1)N1CCC(Cc2ccccc2)CC1 (stereo not drawn)	H69AR inhibit 26
CCC(C)[C@@H](N)C(=O)N/N=C/c1ccc2ncccc2c1 (stereo partly drawn)	none (no result: H69AR inhibit, HUVEC prolif 384, Fibroblast inh)
